According to ChEMBL document CHEMBL1671716, “Antimicrobial susceptibility patterns for recent clinical isolates of anaerobic bacteria in South Korea” (2010):
In brackets after ≈: the same amount, converted by molar mass.

How the values were obtained:
Eubacterium sp. [1] = assay: Antimicrobial activity against Eubacterium sp. assessed as percent susceptible isolates after 48 hrs by agar dilution method; type: functional
How it was run: (§1)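 CLSI agar dilution (M11-A7); inoculum 10^5 CFU applied by replicator; plates incubated anaerobically 48 h at 37°C. For piperacillin-tazobactam, tazobactam held constant at 4 μg/ml.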

Bacteroides ovatus [2] = assay: Antimicrobial activity against Bacteroides ovatus assessed as percent susceptible isolates after 48 hrs by agar dilution method; type: functional
Anaerococcus prevotii [3] = assay: Antimicrobial activity against Anaerococcus prevotii after 48 hrs by agar dilution method; type: functional
How it was run: (§2)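 MICs on clinical anaerobe isolates by the CLSI agar dilution method. Inoculum of 10^5 CFU applied with a Steers replicator. Plates incubated 48 h at 37°C in an anaerobic chamber.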

Schaalia odontolytica [4] = assay: Antimicrobial activity against Actinomyces odontolyticus assessed as percent resistant isolates after 48 hrs by agar dilution method; type: functional
How it was run: (§3)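 CLSI agar dilution on recent Korean clinical anaerobe isolates. Inoculum 10^5 CFU per spot by replicator. Plates incubated in an anaerobic chamber at 37°C for 48 h. For piperacillin plus tazobactam, tazobactam was held constant at 4 μg/ml. Resistance and susceptibility rates derived from MICs.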

[5] = tested on: Bifidobacterium adolescentis; assay: Antimicrobial activity against Bifidobacterium adolescentis assessed as percent resistant isolates after 48 hrs by agar dilution method; type: functional; how it was run: as §3
Schaalia meyeri = assay: Antimicrobial activity against Actinomyces meyeri assessed as percent susceptible isolates after 48 hrs by agar dilution method; type: functional
Fusobacterium necrogenes = assay: Antimicrobial activity against Fusobacterium necrogenes after 48 hrs by agar dilution method; type: functional; how it was run: as §1
Schaalia odontolytica [6] = assay: Antimicrobial activity against Actinomyces odontolyticus after 48 hrs by agar dilution method; type: functional; how it was run: as §2
Bifidobacterium sp. [7] = assay: Antimicrobial activity against Bifidobacterium sp. assessed as percent resistant isolates after 48 hrs by agar dilution method; type: functional; how it was run: as §3
Prevotella bivia = assay: Antimicrobial activity against Prevotella bivia assessed as percent resistant isolates after 48 hrs by agar dilution method; type: functional; how it was run: as §3
Finegoldia magna [8] = assay: Antimicrobial activity against Finegoldia magna assessed as percent susceptible isolates after 48 hrs by agar dilution method; type: functional; how it was run: as §1
Actinomyces israelii [9] = assay: Antimicrobial activity against Actinomyces israelii assessed as percent susceptible isolates after 48 hrs by agar dilution method; type: functional
[10] = tested on: Bacteroides thetaiotaomicron; assay: Antimicrobial activity against Bacteroides thetaiotaomicron after 48 hrs by agar dilution method; type: functional; how it was run: as §2
Eubacterium sp. [11] = assay: Antimicrobial activity against Eubacterium sp. assessed as percent resistant isolates after 48 hrs by agar dilution method; type: functional; how it was run: as §3
Anaerococcus prevotii [12] = assay: Antimicrobial activity against Anaerococcus prevotii assessed as percent susceptible isolates after 48 hrs by agar dilution method; type: functional
Finegoldia magna [13] = assay: Antimicrobial activity against Finegoldia magna assessed as percent resistant isolates after 48 hrs by agar dilution method; type: functional; how it was run: as §3
Prevotella intermedia = assay: Antimicrobial activity against Prevotella intermedia assessed as percent resistant isolates after 48 hrs by agar dilution method; type: functional; how it was run: as §3
Bifidobacterium sp. [14] = assay: Antimicrobial activity against Bifidobacterium sp. assessed as percent susceptible isolates after 48 hrs by agar dilution method; type: functional; how it was run: as §1
Anaerococcus prevotii [15] = assay: Antimicrobial activity against Anaerococcus prevotii assessed as percent resistant isolates after 48 hrs by agar dilution method; type: functional; how it was run: as §3
[16] = tested on: Parabacteroides distasonis; assay: Antimicrobial activity against Bacteroides distasonis assessed as percent resistant isolates after 48 hrs by agar dilution method; type: functional; how it was run: as §3
[17] = tested on: Peptoniphilus asaccharolyticus; assay: Antimicrobial activity against Peptoniphilus asaccharolyticus assessed as percent susceptible isolates after 48 hrs by agar dilution method; type: functional; how it was run: as §1
Actinomyces naeslundii [18] = assay: Antimicrobial activity against Actinomyces naeslundii assessed as percent susceptible isolates after 48 hrs by agar dilution method; type: functional
[19] = tested on: Bacteroides thetaiotaomicron; assay: Antimicrobial activity against Bacteroides thetaiotaomicron assessed as percent resistant isolates after 48 hrs by agar dilution method; type: functional; how it was run: as §3
Hoylesella oralis [20] = assay: Antimicrobial activity against Prevotella oralis after 48 hrs by agar dilution method; type: functional; how it was run: as §1
Fusobacterium varium = assay: Antimicrobial activity against Fusobacterium varium after 48 hrs by agar dilution method; type: functional; how it was run: as §1
Bacteroides fragilis [21] = assay: Antimicrobial activity against Bacteroides fragilis after 48 hrs by agar dilution method; type: functional; how it was run: as §2
Prevotella buccae [22] = assay: Antimicrobial activity against Prevotella buccae assessed as percent resistant isolates after 48 hrs by agar dilution method; type: functional, Segatella buccae; how it was run: as §3
[23] = tested on: Bifidobacterium adolescentis; assay: Antimicrobial activity against Bifidobacterium adolescentis assessed as percent susceptible isolates after 48 hrs by agar dilution method; type: functional
[24] = tested on: Peptostreptococcus anaerobius; assay: Antimicrobial activity against Peptostreptococcus anaerobius after 48 hrs by agar dilution method; type: functional; how it was run: as §1
Prevotella buccae [25] = assay: Antimicrobial activity against Prevotella buccae after 48 hrs by agar dilution method; type: functional; conditions: Segatella buccae; how it was run: as §1
Phocaeicola vulgatus = assay: Antimicrobial activity against Bacteroides vulgatus assessed as percent resistant isolates after 48 hrs by agar dilution method; type: functional; how it was run: as §3
Hoylesella oralis [26] = assay: Antimicrobial activity against Prevotella oralis assessed as percent susceptible isolates after 48 hrs by agar dilution method; type: functional
How it was run: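 CLSI agar dilution MIC testing of clinical isolates. 10^5 CFU spotted by replicator, plates incubated 48 h at 37°C in an anaerobic chamber. Susceptibility rates derived from the MICs.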

[27] = tested on: Peptoniphilus asaccharolyticus; assay: Antimicrobial activity against Peptoniphilus asaccharolyticus assessed as percent resistant isolates after 48 hrs by agar dilution method; type: functional; how it was run: as §3
Clostridioides difficile [28] = assay: Antimicrobial activity against Clostridium difficile assessed as percent resistant isolates after 48 hrs by agar dilution method; type: functional
Bacteroides ovatus [29] = assay: Antimicrobial activity against Bacteroides ovatus assessed as percent resistant isolates after 48 hrs by agar dilution method; type: functional; how it was run: as §3
Parvimonas micra = assay: Antimicrobial activity against Peptostreptococcus micros after 48 hrs by agar dilution method; type: functional; how it was run: as §1
Fusobacterium nucleatum = assay: Antimicrobial activity against Fusobacterium nucleatum after 48 hrs by agar dilution method; type: functional; how it was run: as §1
Bifidobacterium sp. [30] = assay: Antimicrobial activity against Bifidobacterium sp. after 48 hrs by agar dilution method; type: functional; how it was run: as §2
Schaalia odontolytica [31] = assay: Antimicrobial activity against Actinomyces odontolyticus assessed as percent susceptible isolates after 48 hrs by agar dilution method; type: functional
Actinomyces israelii [32] = assay: Antimicrobial activity against Actinomyces israelii assessed as percent resistant isolates after 48 hrs by agar dilution method; type: functional; how it was run: as §3
Bacteroides fragilis [33] = assay: Antimicrobial activity against Bacteroides fragilis assessed as percent susceptible isolates after 48 hrs by agar dilution method; type: functional
[34] = tested on: Peptostreptococcus anaerobius; assay: Antimicrobial activity against Peptostreptococcus anaerobius assessed as percent susceptible isolates after 48 hrs by agar dilution method; type: functional; how it was run: as §3
Eggerthella lenta = assay: Antimicrobial activity against Eubacterium lentum after 48 hrs by agar dilution method; type: functional; how it was run: as §1
Actinomyces naeslundii [35] = assay: Antimicrobial activity against Actinomyces naeslundii after 48 hrs by agar dilution method; type: functional; how it was run: as §2
[36] = tested on: Porphyromonas asaccharolytica; assay: Antimicrobial activity against Porphyromonas asaccharolytica after 48 hrs by agar dilution method; type: functional; how it was run: as §1
Bacteroides caccae = assay: Antimicrobial activity against Bacteroides caccae assessed as percent resistant isolates after 48 hrs by agar dilution method; type: functional; how it was run: as §3
Clostridioides difficile [37] = assay: Antimicrobial activity against Clostridium difficile assessed as percent susceptible isolates after 48 hrs by agar dilution method; type: functional
[38] = tested on: Parabacteroides distasonis; assay: Antimicrobial activity against Bacteroides distasonis assessed as percent susceptible isolates after 48 hrs by agar dilution method; type: functional

`CCN1CCN(C(=O)N[C@@H](C(=O)N[C@@H]2C(=O)N3[C@@H]2SC(C)(C)[C@@H]3C(=O)O)c2ccccc2)C(=O)C1=O` [PIPERACILLIN] gave an Activity (Eubacterium sp. [1]) of 92%, an Activity (Bacteroides ovatus [2]) of 42% and an MIC50 (Anaerococcus prevotii [3]) of 0.125 µg/mL (≈ 0.242 µM). The MIC90 (Anaerococcus prevotii [3]) was 0.25 µg/mL (≈ 0.483 µM), the Activity (Schaalia odontolytica [4]) was 0% and the Activity [5] was 0%. It also gave an Activity (Schaalia meyeri) of 92%, an MIC (Fusobacterium necrogenes) of 0.06 µg/mL (≈ 0.116 µM) and an MIC50 (Schaalia odontolytica [6]) of 1 µg/mL (≈ 1.93 µM). The MIC90 (Schaalia odontolytica [6]) was 8 µg/mL (≈ 15.5 µM), the Activity (Bifidobacterium sp. [7]) was 0% and the Activity (Prevotella bivia) was 11%. For the same compound, the Activity (Finegoldia magna [8]) was 100%, the Activity (Actinomyces israelii [9]) was 92% and the MIC50 [10] was 128 µg/mL (≈ 247 µM). For the same compound, the MIC90 [10] was greater than 256 µg/mL, the Activity (Eubacterium sp. [11]) was 0% and the Activity (Anaerococcus prevotii [12]) was 100%. The Activity (Finegoldia magna [13]) was 0%, the Activity (Prevotella intermedia) was 0% and the Activity (Bifidobacterium sp. [14]) was 92%. For the same compound, the Activity (Anaerococcus prevotii [15]) was 0%, the Activity [16] was 51% and the Activity [17] was 100%. The Activity (Actinomyces naeslundii [18]) was 92%, the Activity [19] was 51% and the MIC50 (Hoylesella oralis [20]) was 16 µg/mL (≈ 30.9 µM). It also gave an MIC90 (Hoylesella oralis [20]) of 128 µg/mL (≈ 247 µM), an MIC (Fusobacterium varium) of 0.06 µg/mL (≈ 0.116 µM) and an MIC50 (Bacteroides fragilis [21]) of 8 µg/mL (≈ 15.5 µM). For the same compound, the MIC90 (Bacteroides fragilis [21]) was greater than 256 µg/mL, the Activity (Prevotella buccae [22]) was 11% and the Activity [23] was 92%. For the same compound, the MIC50 [24] was 0.25 µg/mL (≈ 0.483 µM), the MIC90 [24] was 16 µg/mL (≈ 30.9 µM) and the MIC50 (Prevotella buccae [25]) was 16 µg/mL (≈ 30.9 µM). The MIC90 (Prevotella buccae [25]) was 128 µg/mL (≈ 247 µM), the Activity (Phocaeicola vulgatus) was 51% and the Activity (Hoylesella oralis [26]) was 78%. It also gave an Activity [27] of 0%, an Activity (Clostridioides difficile [28]) of 0% and an Activity (Bacteroides ovatus [29]) of 51%. It also gave an MIC50 (Parvimonas micra) of 0.25 µg/mL (≈ 0.483 µM), an MIC90 (Parvimonas micra) of 16 µg/mL (≈ 30.9 µM) and an MIC (Fusobacterium nucleatum) of 0.06 µg/mL (≈ 0.116 µM). For the same compound, the MIC50 (Bifidobacterium sp. [30]) was 1 µg/mL (≈ 1.93 µM), the MIC90 (Bifidobacterium sp. [30]) was 8 µg/mL (≈ 15.5 µM) and the Activity (Schaalia odontolytica [31]) was 92%. For the same compound, the Activity (Actinomyces israelii [32]) was 0%, the Activity (Bacteroides fragilis [33]) was 67% and the Activity [34] was 100%. It also gave an MIC50 (Eggerthella lenta) of 1 µg/mL (≈ 1.93 µM), an MIC90 (Eggerthella lenta) of 8 µg/mL (≈ 15.5 µM) and an MIC50 (Actinomyces naeslundii [35]) of 1 µg/mL (≈ 1.93 µM). It also gave an MIC90 (Actinomyces naeslundii [35]) of 8 µg/mL (≈ 15.5 µM), an MIC [36] of 0.06 µg/mL (≈ 0.116 µM) and an Activity (Bacteroides caccae) of 51%. It also gave an Activity (Clostridioides difficile [37]) of 100% and an Activity [38] of 42%.
